ChEMBL document CHEMBL3286129, “Optimization of peptidomimetic boronates bearing a P3 bicyclic scaffold as proteasome inhibitors” (Eur J Med Chem, 2014)
The source made the active and inactive calls. The rule behind the calls is not given here.

Key:
[1] = Cytotoxicity against human colon cancer cells assessed as cell growth at 10 uM relative to control; type: functional; settings: Cancer cell lines, read-out: Activity
Summary of the method: (§1)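 Single-concentration screen against a panel of human cancer cell lines. Each value is the mean percent growth across the cell lines of that tumour subpanel.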

[2] = Cytotoxicity against human ovarian cancer cells assessed as cell growth at 10 uM relative to control; type: functional; settings: Cancer cell lines, read-out: Activity; summary of the method: as §1
[3] = Cytotoxicity against human NSCLC cells assessed as cell growth at 10 uM relative to control; type: functional; settings: read-out: Activity; summary of the method: as §1
[4] = Cytotoxicity against human prostate cancer cells assessed as cell growth at 10 uM relative to control; type: functional; settings: Cancer cell lines, read-out: Activity; summary of the method: as §1
[5] = Cytotoxicity against human melanoma cells assessed as cell growth at 10 uM relative to control; type: functional; settings: read-out: Activity; summary of the method: as §1
[6] = Cytotoxicity against human breast cancer cells assessed as cell growth at 10 uM relative to control; type: functional; settings: Cancer cell lines, read-out: Activity; summary of the method: as §1
[7] = Cytotoxicity against human leukemia cells assessed as cell growth at 10 uM relative to control; type: functional; settings: read-out: Activity; summary of the method: as §1
[8] = target: Proteasome Macropain subunit (Homo sapiens) (UniProt P49721); assay: Inhibition of trypsin-like activity of 20S proteasome in human erythrocytes using Boc-Leu-Arg-Arg-AMC as substrate by fluorescence assay; type: cell-based
Summary of the method: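 Human 20S proteasome 0.0025 mg/mL at 30 °C in 50 mM Tris pH 7.4, 50 mM NaCl, 0.5 mM EDTA, 0.03% SDS, 7.5% DMSO. Varied inhibitor concentrations; AMC release monitored continuously for 10 min, ex 380/em 460 nm. Ki derived from progress-curve IC50 fit.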

[9] = Cytotoxicity against human renal cancer cells assessed as cell growth at 10 uM relative to control; type: functional; settings: Cancer cell lines, read-out: Activity; summary of the method: as §1
[10] = Cytotoxicity against human CNSC cells assessed as cell growth at 10 uM relative to control; type: functional; settings: read-out: Activity; summary of the method: as §1
[11] = target: T1, Proteasome Macropain subunit MB1 (Homo sapiens, UniProt P28074); assay: Inhibition of chymotrypsin-like activity of 20S proteasome in human erythrocytes using Suc-Leu-Leu-Val-Tyr-AMC as substrate by fluorescence assay; settings: read-out: Ki
T1 sequence (P28074 whole entry): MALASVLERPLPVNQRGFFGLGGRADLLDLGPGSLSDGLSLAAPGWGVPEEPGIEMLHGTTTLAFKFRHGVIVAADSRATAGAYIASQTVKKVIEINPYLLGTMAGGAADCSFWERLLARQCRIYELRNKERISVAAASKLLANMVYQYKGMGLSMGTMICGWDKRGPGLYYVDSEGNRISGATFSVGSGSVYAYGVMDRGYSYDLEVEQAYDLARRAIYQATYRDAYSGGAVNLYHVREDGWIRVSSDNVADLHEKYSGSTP

[12] = target: Chymotrypsinogen A (Bos taurus, UniProt P00766); assay: Inhibition of bovine pancreatic alpha-chymotrypsin using Suc-Leu-Leu-Val-Tyr-AMC as substrate by fluorescence assay
Summary of the method: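 Enzyme incubated at 20 °C in 50 mM Tris pH 8.0, 100 mM NaCl, 5 mM EDTA, 7.5% DMSO with varied inhibitor concentrations. Substrate hydrolysis followed for 10 min. Ki from progress curves; mean of three determinations.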

[13] = target: T2, Proteasome component C5 (Homo sapiens, UniProt P20618); assay: Inhibition of PGPH-like activity of 20S proteasome in human erythrocytes using Z-Leu-Leu-Glu-AMC as substrate by fluorescence assay
T2 sequence (P20618 whole entry): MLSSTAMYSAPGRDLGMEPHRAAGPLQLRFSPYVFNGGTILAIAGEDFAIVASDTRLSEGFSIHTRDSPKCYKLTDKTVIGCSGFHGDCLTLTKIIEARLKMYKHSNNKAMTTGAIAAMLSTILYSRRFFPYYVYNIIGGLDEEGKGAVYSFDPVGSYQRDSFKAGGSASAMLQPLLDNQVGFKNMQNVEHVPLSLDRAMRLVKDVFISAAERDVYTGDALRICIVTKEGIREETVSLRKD
Summary of the method: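 Human 20S proteasome 0.004 mg/mL, 30 °C, 50 mM Tris pH 7.5 with 25 mM KCl, 10 mM NaCl, 1 mM MgCl2, 0.03% SDS, 5% DMSO. Ki from 4-parameter IC50 fit of progress curves, corrected to zero substrate via Km. Mean of three.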

Sequence of Proteasome Macropain subunit (Homo sapiens) (P49721 whole entry): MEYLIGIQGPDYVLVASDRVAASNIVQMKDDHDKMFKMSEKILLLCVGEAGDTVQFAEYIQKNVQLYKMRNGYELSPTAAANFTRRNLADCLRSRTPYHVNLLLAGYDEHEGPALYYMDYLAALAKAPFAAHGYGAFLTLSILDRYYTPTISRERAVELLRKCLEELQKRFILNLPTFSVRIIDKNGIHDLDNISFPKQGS

inhibition [8] | Ki [11] | Ki [12] | Ki [13] | SMILES | growth at 10 µM [1] | growth at 10 µM [2] | growth at 10 µM [3] | growth at 10 µM [4] | growth at 10 µM [5] | growth at 10 µM [6] | growth at 10 µM [7] | growth at 10 µM [9] | growth at 10 µM [10]
inactive | – | – | – | CC(C)CCNC(=O)Cn1ccc2ccccc2c1=O | 100% | 104% | 97.2% | 101% | 104% | 103% | 99.5% | 97.4% | 102%
inactive | 2.34 µM | Not Active | Not Active | CC(C)CCNC(=O)Cn1ccc2ccc(Br)cc2c1=O | – | – | – | – | – | – | – | – | –
inactive | 4.57 µM | – | Not Active | CC(C)CCNC(=O)CCn1ccc2ncccc2c1=O | – | – | – | – | – | – | – | – | –
